Source: ChEMBL document CHEMBL5055621, “Synthesis and Characterization of the Novel Rodent-Active and CNS-Penetrant P2X7 Receptor Antagonist Lu AF27139” (J Med Chem, 2021)

Columns and labels:
[1] = molecular target: T1, P2X purinoceptor 7 (Homo sapiens, UniProt Q99572); test: Antagonist activity at human P2X7 receptor expressed in HEK293 cells assessed as inhibition of BzATP-induced calcium-flux measured after 60 mins by FLIPR analysis; format: cell-based
T1 sequence (Q99572 whole entry): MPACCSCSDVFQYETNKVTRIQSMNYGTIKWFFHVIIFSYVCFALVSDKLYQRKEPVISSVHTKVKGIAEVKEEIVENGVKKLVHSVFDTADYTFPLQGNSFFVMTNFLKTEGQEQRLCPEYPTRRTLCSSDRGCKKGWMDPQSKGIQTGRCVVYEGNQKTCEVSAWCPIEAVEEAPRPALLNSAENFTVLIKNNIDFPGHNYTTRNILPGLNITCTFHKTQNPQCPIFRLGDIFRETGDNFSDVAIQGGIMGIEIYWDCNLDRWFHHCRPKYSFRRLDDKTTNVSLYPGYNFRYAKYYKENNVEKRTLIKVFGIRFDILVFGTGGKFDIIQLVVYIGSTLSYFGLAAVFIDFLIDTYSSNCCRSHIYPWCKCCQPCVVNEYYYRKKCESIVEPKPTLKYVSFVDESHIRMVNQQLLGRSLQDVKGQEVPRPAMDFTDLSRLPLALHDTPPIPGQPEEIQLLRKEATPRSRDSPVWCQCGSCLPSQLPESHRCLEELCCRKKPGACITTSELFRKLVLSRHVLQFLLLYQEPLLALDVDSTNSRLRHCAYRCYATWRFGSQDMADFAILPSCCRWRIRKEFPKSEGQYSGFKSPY

[2] = molecular target: T2, P2X purinoceptor 7 (Rattus norvegicus, UniProt Q64663); test: Antagonist activity at rat P2X7 receptor expressed in HEK293 cells assessed as inhibition of BzATP-induced calcium-flux measured after 60 mins by FLIPR analysis; format: cell-based
T2 sequence (Q64663 whole entry): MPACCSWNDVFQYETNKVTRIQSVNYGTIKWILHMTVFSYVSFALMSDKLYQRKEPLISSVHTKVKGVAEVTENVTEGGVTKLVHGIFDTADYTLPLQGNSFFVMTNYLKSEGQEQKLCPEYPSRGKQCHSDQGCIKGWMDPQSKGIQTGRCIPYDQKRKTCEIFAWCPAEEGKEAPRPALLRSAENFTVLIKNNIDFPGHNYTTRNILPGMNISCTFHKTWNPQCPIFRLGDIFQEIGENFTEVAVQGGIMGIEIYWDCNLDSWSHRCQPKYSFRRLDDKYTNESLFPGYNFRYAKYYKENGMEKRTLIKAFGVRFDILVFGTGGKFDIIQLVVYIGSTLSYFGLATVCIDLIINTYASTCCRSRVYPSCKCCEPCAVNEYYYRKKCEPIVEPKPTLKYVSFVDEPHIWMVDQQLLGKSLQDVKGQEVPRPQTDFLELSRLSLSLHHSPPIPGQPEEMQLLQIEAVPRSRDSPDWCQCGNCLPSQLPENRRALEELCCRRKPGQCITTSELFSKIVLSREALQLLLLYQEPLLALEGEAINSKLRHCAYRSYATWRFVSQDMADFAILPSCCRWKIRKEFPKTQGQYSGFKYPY
Outline: (§1)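 Stable rat or mouse P2X7 HEK293 cells in HBSS/20 mM HEPES/2.5 mM probenecid/0.05% BSA, pH 7.4, were loaded with Fluo-4 NW (37 °C 30 min, RT 30 min). After 30 min at RT, calcium fluorescence was read by FLIPR; n ≥ 3.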

[3] = molecular target: T3, P2X purinoceptor 7 (Mus musculus, UniProt Q9Z1M0); test: Antagonist activity at mouse P2X7 receptor expressed in HEK293 cells assessed as inhibition of BzATP-induced calcium-flux measured after 60 mins by FLIPR analysis; format: cell-based; outline: as §1
T3 sequence (Q9Z1M0 whole entry): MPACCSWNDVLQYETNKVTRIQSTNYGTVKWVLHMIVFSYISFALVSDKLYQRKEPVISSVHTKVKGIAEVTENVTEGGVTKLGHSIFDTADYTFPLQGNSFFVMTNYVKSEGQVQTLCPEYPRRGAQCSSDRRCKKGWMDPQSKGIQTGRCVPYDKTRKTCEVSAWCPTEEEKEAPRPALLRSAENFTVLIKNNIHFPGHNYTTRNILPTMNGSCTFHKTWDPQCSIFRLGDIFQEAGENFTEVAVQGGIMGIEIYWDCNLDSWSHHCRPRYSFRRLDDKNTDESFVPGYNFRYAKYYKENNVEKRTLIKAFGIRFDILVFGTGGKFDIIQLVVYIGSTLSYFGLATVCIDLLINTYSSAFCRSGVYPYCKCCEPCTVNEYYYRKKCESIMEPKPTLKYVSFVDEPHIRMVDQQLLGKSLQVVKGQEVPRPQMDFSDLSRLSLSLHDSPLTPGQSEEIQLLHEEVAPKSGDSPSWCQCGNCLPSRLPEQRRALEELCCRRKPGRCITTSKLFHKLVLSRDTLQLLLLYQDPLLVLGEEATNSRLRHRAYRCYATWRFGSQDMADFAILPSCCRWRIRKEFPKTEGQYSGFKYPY

[4] = molecular target: T1, P2X purinoceptor 7; test: Displacement of [3H]-A-804598 from human P2X7 receptor expressed in HEK293 cell membrane by in vitro binding assay; format: cell membranes
[5] = molecular target: T2, P2X purinoceptor 7; test: Displacement of [3H]-A-804598 from rat P2X7 receptor expressed in HEK293 cell membrane by in vitro binding assay; format: cell membranes
[6] = in vitro; settings: human, liver microsomes
[7] = in vitro; settings: rat, liver microsomes
[8] = Efflux ratio of permeability across basolateral to apical side over apical to basolateral side in MDCK2-MDR1 cells; format: ADME, cell-based, Canis lupus familiaris; settings: dog, MDCK-MDR1
Outline: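 MDR1-MDCK monolayers; permeability measured in both A-to-B and B-to-A directions, in triplicate. Efflux ratio taken as B:A over A:B permeation.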

[9] = Apparent permeability across apical to basolateral side in MDCK-MDR1 cells by LC-MS/MS analysis; settings: dog
[10] = system: THP-1; test: Antiinflammatory activity against human THP-1 cells assessed as reduction in LPS and BzATP-induced IL-1beta release measured after 50 mins by microplate reader; format: functional, cell-based; settings: THP-1, 50 min
Outline: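 THP-1 cells were differentiated with IFN-γ 10 ng/mL for 48 h and primed with LPS (100 ng/mL final) for 3.5 h at 10k cells/well. Compound was added for 20 min, then BzATP (1 mM final) for 30 min at 37 °C. Supernatant IL-1β was read by human AlphaLISA.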

[11] = molecular target: T3, P2X purinoceptor 7; test: Displacement of [3H]-A-804598 from mouse P2X7 receptor expressed in HEK293 cell membrane by in vitro binding assay; format: cell membranes

Row | Structure (SMILES) | IC50 [1] | IC50 [2] | IC50 [3] | Ki [4] | Ki [5] | CLint scaled at 1 h, 1 µM [6] | CLint scaled at 1 h, 1 µM [7] | efflux ratio [8] | Papp A:B [9] | IC50 [10] | Ki [11]
1 | Clc1cccc(-c2nnnn2Cc2cccnc2)c1Cl | 2100 nM | 910 nM | 2900 nM | 68 nM | 200 nM | 16.7 mL/min/kg | 767 mL/min/kg |  |  |  | 
2 | O=C(NCC1CCCCCC1)c1cn(CCO)c2ccccc12 | 72 nM | 1500 nM | 240 nM |  |  | 883 mL/min/kg | 533 mL/min/kg | 0.7 | 5.9 ×10⁻⁶ cm/s |  | 
3 | O=C(NC[C@@H](c1ccc(Cl)cc1)N1CCOCC1)c1sc(-c2ncccn2)nc1C(F)(F)F |  | 95 nM |  |  |  |  |  |  |  |  | 
4 | COc1ccc(CC(=O)NC(N/C(=N/C#N)Nc2cccc3ncccc23)C(C)(C)C)cc1OC (stereo not given) | 81 nM |  | 250 nM | 130 nM |  |  |  |  | 0.2 ×10⁻⁶ cm/s |  | 
5 | CN1CCc2c(cccc2C(=O)NCC2(N3CCN(c4ccccc4)CC3)CCCCC2)C1 |  |  |  |  |  |  | 200 mL/min/kg | 1.1 | 0.25 ×10⁻⁶ cm/s |  | 
6 | CN1C(=O)CC[C@H]1C(=O)NCc1cccc(C(F)(F)F)c1Cl [GSK1482160] | 20 nM | 1900 nM | 2300 nM | 5.7 nM | 510 nM | 5 mL/min/kg | 16.7 mL/min/kg | 0.72 | 20 ×10⁻⁶ cm/s |  | 
7 | C[C@H](N/C(=N/C#N)Nc1cccc2ncccc12)c1ccccc1 |  | 6.1 nM |  |  | 3.9 nM | 23.3 mL/min/kg | 71.7 mL/min/kg |  | 9.3 ×10⁻⁶ cm/s | 15 nM | 
8 | O=C(Cc1cccc(C(F)(F)F)c1Cl)NC1COc2ncccc21 (stereo not given) | 5.5 nM | 260 nM | 320 nM | 5.6 nM |  | 26.7 mL/min/kg | 85 mL/min/kg | 0.83 | 25 ×10⁻⁶ cm/s | 27 nM | 100 nM
9 | O=C(NCC12CC3CC(CC(C3)C1)C2)c1cc(CCCNCCCO)ccc1Cl [AZD9056] | 3.5 nM | 4.4 nM | 1700 nM | 15 nM | 130 nM | 20 mL/min/kg | 43.3 mL/min/kg | 17 | 0.7 ×10⁻⁶ cm/s |  | 
10 | COC[C@H](O)Cn1c(=O)cnn(-c2ccc(Cl)c(C(=O)NCC3(O)CCCCCC3)c2)c1=O [CE-224535] | 0.76 nM | 470 nM | 660 nM |  |  |  |  |  | 0.6 ×10⁻⁶ cm/s |  | 
11 | FC(F)(F)c1cccc(-c2nnnn2Cc2cccnc2)c1Cl | 57 nM | 71 nM | 300 nM | 7.4 nM | 16 nM | 75 mL/min/kg | 417 mL/min/kg | 0.77 | 40 ×10⁻⁶ cm/s | 140 nM | 48 nM
12 | O=C(NCC1(O)CCC(F)(F)CC1)c1cc(-c2ncc(F)cn2)ccc1Cl |  | 5500 nM | > 10000 nM |  | 4800 nM | 7.83 mL/min/kg | 53.3 mL/min/kg |  | 18 ×10⁻⁶ cm/s |  | 
13 | O=C(NCC1(N2CCN(c3ccccc3)CC2)CCOCC1)c1cccnc1Sc1ccccc1 | 35 nM | 4.7 nM | 0.65 nM |  | 98 nM | 283 mL/min/kg | 433 mL/min/kg | 1.1 | 11 ×10⁻⁶ cm/s |  | 
